Active and inactive are the calls of the source.
Assays:
[1] = biological target: Voltage-gated potassium channel, KQT; KCNQ2(Kv7.2)/KCNQ3(Kv7.3) (Homo sapiens, UniProt O43525+O43526); assay: Activation of KCNQ2/KCNQ3 expressed in CHO cells by isotopic efflux assay; type: cell-based
Method in brief: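 86Rb+ flux in K+-channel-expressing cells loaded by culture in 86RbCl, then washed in EBSS. Preincubated with drug (0.01-30 μM in EBSS), then efflux stimulated by submaximal KCl (generally 7-20 mM) with drug still present. Supernatant and SDS lysate counted by Cherenkov. Percent efflux normalized to high-KCl (generally 30-135 mM) maximum. EC50 from eight-point half-log curves; mean of 2-4 determinations ± SEM.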

Mus musculus [2] = assay: Anticonvulsant activity against maximal electroshock-induced seizures in CD1 mouse model at 10 mg/kg, po treated 30 mins before electroshock application; type: functional, organism-based; design: dose 10 mg/kg
Method in brief: (§1)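 Male CD-1 mice dosed po (10 mL/kg in 5% DMSO/95% of 0.5% HPMC/1% Tween 80) 30 min before corneal electroshock at 50 mA for 0.2 s, with 1% proparacaine in each eye. Latency to hindlimb extension recorded to 0.1 s. No extension within 6 s scored as protected (latency 6 s). Reported as protected/tested (8 per group), or EC50 derived from latency scores.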

Rattus norvegicus [3] = assay: Analgesic activity in Sprague-Dawley rat assessed as reduction of spinal nerve ligation-induced allodynia score at 100 mg/kg, iv; type: functional; design: scale not given: the % may be the effect or the level left
Method in brief: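 L5 spinal nerve ligation (4.0 silk, distal to DRG, halothane anesthesia) in male Sprague-Dawley rats, with 2-3 weeks recovery. Tactile allodynia read as von Frey paw withdrawal threshold on a wire mesh floor, capped at 15 g. Baseline measured right before dosing; behaviour tested 1 and 2 h after administration.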

Rattus norvegicus [4] = assay: Antinociceptive activity in formalin-treated Sprague-Dawley rat model assessed as reduction in hind paw flinches at 100 mg/kg, iv measured during 11 to 60 mins of phase 2 flinches; type: functional; design: scale not given: the % may be the effect or the level left
Method in brief: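 Formalin test in male Sprague-Dawley rats fitted with a 0.5 g metal band on the right hind paw. Rats received 50 μL of 2.5% formalin sc into the dorsal right hind paw and were placed unrestrained over an electromagnetic detector. Flinches were counted for 60 min, with phase II defined as 11-60 min.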

Rattus norvegicus [5] = assay: Antinociceptive activity in formalin-treated Sprague-Dawley rat model assessed as reduction in hind paw flinches at 17 mg/kg, po measured during 11 to 60 mins of phase 2 flinches; type: functional; design: scale not given: the % may be the effect or the level left
Method in brief: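 Male Sprague-Dawley rats dosed po in 0.5% methylcellulose 1 h before assay. A 0.5 g metal band was glued to the right hind paw 1 h beforehand. 2.5% formalin (50 μL) was injected sc into the dorsal right hind paw. An electromagnetic detector counted flinches for 60 min; phase II is 11-60 min post-injection.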

Rattus norvegicus [6] = assay: Analgesic activity in Sprague-Dawley rat assessed as reduction of spinal nerve ligation-induced allodynia score at 10 mg/kg, po; type: functional; design: scale not given: the % may be the effect or the level left
Method in brief: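 Male Sprague-Dawley rats; L5 spinal nerve tightly ligated with 4.0 silk distal to the DRG under halothane, then 2-3 weeks recovery. Dosed po in 0.5% methylcellulose. Von Frey tactile withdrawal thresholds measured on a wire mesh floor, top threshold 15 g. Baseline taken just before dosing; testing at 1 and 2 h post-dose.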

Mus musculus [7] = assay: Anticonvulsant activity against maximal electroshock-induced seizures in CD1 mouse model at 30 mg/kg, po treated 30 mins before electroshock application; type: functional, organism-based; design: dose 30 mg/kg; method in brief: as §1
Rattus norvegicus [8] = assay: Anticonvulsant activity in po dosed Sprague-Dawley rat assessed as inhibition of pentylenetetrazole-induced seizure treated 30 mins before PTZ challenge; type: functional, organism-based
Method in brief: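 Male Sprague-Dawley rats received compound po in 0.5% methylcellulose (1 mL/kg) 30 min before PTZ 85 mg/kg sc. Latency to tonic-clonic seizure timed from PTZ injection. No seizure within 15 min scored as protected (latency 15 min). EC50 derived from latency scores.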

Mus musculus [9] = assay: Anticonvulsant activity against maximal electroshock-induced seizures in CD1 mouse model at 20 mg/kg, po treated 30 mins before electroshock application; type: functional, organism-based; design: dose 20 mg/kg; method in brief: as §1
Mus musculus [10] = assay: Anticonvulsant activity against maximal electroshock-induced seizures in CD1 mouse model at 30 mg/kg, ip treated 15 mins before electroshock application; type: functional, organism-based; design: dose 30 mg/kg
Method in brief: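 Male CD-1 mice dosed ip at 30 mg/kg (10 mL/kg in 5% DMSO/95% of 0.5% HPMC/1% Tween 80) 15 min before corneal electroshock (50 mA, 0.2 s, 1% proparacaine in eyes). Hindlimb extension latency measured; no extension by 6 s counted as protected. Reported as protected/tested out of 8 mice.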

Voltage-gated potassium channel, KQT; KCNQ2(Kv7.2)/KCNQ3(Kv7.3), sequence (O43526 whole entry): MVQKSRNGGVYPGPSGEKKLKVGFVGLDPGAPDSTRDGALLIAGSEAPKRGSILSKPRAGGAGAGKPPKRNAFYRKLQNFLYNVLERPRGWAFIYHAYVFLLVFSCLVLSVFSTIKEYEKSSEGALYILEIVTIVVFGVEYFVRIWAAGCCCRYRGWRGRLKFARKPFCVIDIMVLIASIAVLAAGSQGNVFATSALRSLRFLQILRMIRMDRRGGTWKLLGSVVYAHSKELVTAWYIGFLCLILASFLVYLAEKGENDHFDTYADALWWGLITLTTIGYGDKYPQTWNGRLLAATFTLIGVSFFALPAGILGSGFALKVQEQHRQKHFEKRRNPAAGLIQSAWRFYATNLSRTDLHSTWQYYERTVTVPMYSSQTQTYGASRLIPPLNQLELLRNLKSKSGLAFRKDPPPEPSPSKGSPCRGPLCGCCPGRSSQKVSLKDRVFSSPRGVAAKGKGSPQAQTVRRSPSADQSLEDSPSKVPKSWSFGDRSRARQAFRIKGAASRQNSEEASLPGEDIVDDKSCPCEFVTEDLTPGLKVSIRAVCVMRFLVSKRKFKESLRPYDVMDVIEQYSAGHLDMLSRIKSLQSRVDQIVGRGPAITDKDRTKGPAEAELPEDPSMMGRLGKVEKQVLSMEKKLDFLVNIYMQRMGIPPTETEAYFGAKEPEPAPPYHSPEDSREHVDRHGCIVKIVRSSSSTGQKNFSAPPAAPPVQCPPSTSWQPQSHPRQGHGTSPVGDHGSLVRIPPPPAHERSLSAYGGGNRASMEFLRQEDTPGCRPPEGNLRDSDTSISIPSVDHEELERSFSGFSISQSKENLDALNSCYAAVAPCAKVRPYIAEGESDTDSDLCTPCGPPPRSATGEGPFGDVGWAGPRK
Voltage-gated potassium channel, KQT; KCNQ2(Kv7.2)/KCNQ3(Kv7.3), sequence (O43525 whole entry): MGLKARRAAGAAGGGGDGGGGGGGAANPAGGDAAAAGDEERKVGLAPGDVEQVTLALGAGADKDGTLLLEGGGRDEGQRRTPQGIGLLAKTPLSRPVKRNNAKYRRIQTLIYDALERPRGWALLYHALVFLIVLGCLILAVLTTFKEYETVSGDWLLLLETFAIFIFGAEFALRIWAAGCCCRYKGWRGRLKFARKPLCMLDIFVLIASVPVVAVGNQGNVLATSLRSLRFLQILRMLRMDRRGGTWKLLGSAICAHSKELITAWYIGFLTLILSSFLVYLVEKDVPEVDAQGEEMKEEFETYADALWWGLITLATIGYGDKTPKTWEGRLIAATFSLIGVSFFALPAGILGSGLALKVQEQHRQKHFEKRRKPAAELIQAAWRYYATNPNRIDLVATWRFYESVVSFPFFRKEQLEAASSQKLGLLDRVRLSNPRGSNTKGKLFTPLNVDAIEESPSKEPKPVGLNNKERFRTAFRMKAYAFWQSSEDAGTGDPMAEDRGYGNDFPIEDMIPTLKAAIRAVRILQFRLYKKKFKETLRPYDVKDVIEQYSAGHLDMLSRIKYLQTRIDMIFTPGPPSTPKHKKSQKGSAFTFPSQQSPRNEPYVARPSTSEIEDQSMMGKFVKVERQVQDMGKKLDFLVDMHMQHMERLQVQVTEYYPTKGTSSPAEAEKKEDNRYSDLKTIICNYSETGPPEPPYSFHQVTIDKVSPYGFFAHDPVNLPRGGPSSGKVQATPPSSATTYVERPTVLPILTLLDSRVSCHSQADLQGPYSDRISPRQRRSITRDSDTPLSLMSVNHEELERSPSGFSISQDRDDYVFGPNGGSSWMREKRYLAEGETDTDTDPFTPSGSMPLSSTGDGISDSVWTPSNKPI

Structure (SMILES): Cn1/c(=N/NC(=O)C2CCOC2)sc2cc(OC(F)(F)F)ccc21 (centres undefined)
- EC50 [1]: 6730 nM

Structure (SMILES): CCn1/c(=N/NC(=O)C23CC4CC(CC(C4)C2)C3)sc2ccccc21
- EC50 [1]: 570 nM

Structure (SMILES): Cn1/c(=N/NC(=O)c2cccc(F)c2)sc2cc(OC(F)(F)F)ccc21
- EC50 [1]: 100 nM

Structure (SMILES): CC(=O)N/N=c1\sc2cc(OC(F)(F)F)ccc2n1C
- EC50 [1]: > 10000 nM

Structure (SMILES): Cn1/c(=N/NC(=O)C23CC4CC(CC(C4)C2)C3)sc2c(C(F)(F)F)cccc21
- EC50 [1]: 2080 nM

Structure (SMILES): Cn1/c(=N/NC(=O)C23CC4CC(CC(C4)C2)C3)sc2ccccc21
- EC50 [1]: 27 nM

Structure (SMILES): Cn1/c(=N/NC(=O)OC(C)(C)C)sc2cc(OC(F)(F)F)ccc21
- EC50 [1]: 23 nM
- Activity (Mus musculus [2]): Active

Structure (SMILES): NCC1(CC(=O)O)CCCCC1 [GABAPENTIN]
- Activity (Rattus norvegicus [3]): 70%
- Activity (Rattus norvegicus [4]): 61%

Structure (SMILES): Cn1/c(=N/NC(=O)C2CCCO2)sc2cc(OC(F)(F)F)ccc21 (centres undefined)
- EC50 [1]: 5570 nM

Structure (SMILES): CN(/N=c1\sc2ccccc2n1C)C(=O)C12CC3CC(CC(C3)C1)C2
- EC50 [1]: > 10000 nM

Structure (SMILES): Cn1/c(=N/NC(=O)C23CC4CC(CC(C4)C2)C3)sc2cccc(F)c21
- EC50 [1]: 380 nM

Structure (SMILES): Cn1/c(=N/NC(=O)c2ccco2)sc2cc(OC(F)(F)F)ccc21
- EC50 [1]: 500 nM

Structure (SMILES): CCOC(=O)Nc1ccc(NCc2ccc(F)cc2)cc1N [EZOGABINE]
- Activity (Rattus norvegicus [5]): 49%
- Activity (Rattus norvegicus [6]): 0%

Structure (SMILES): Cn1/c(=N/NC(=O)C23CC4CC(CC(C4)C2)C3)oc2ccccc21
- EC50 [1]: 2700 nM

Structure (SMILES): Cn1/c(=N/NC(=O)C23CC4CC(CC(C4)C2)C3)sc2cccc(C(F)(F)F)c21
- EC50 [1]: 91 nM

Structure (SMILES): Cn1/c(=N/NC(=O)c2ccc(F)cc2)sc2cc(OC(F)(F)F)ccc21
- EC50 [1]: 44 nM

Structure (SMILES): Cn1/c(=N/NC(=O)c2ccccc2)sc2cc(OC(F)(F)F)ccc21
- EC50 [1]: 260 nM

Structure (SMILES): Cn1/c(=N/NC(=O)C23CC4CC(CC(C4)C2)C3)sc2cc(F)ccc21
- EC50 [1]: 28 nM
- Activity (Mus musculus [7]): inactive

Structure (SMILES): Cn1/c(=N/NC(=O)C(C)(C)C)sc2cc(OC(F)(F)F)ccc21
- EC50 [1]: 710 nM
- Activity (Mus musculus [2]): inactive
- EC50 (Rattus norvegicus [8]): 3.8 mg/kg

Structure (SMILES): Cn1/c(=N/NC(=O)C23CC4CC(CC(C4)C2)C3)sc2cc(C(F)(F)F)ccc21
- EC50 [1]: 160 nM
- Activity (Mus musculus [7]): inactive

Structure (SMILES): Cn1/c(=N/NC(=O)OC2CCCC2)sc2cc(OC(F)(F)F)ccc21
- EC50 [1]: 29 nM

Structure (SMILES): Cn1/c(=N/NC(=O)C2CCCCC2)sc2cc(OC(F)(F)F)ccc21
- EC50 [1]: 28 nM

Structure (SMILES): Cn1/c(=N/NC(=O)C23CC4CC(CC(C4)C2)C3)sc2c(F)cccc21
- Activity (Mus musculus [9]): inactive
- EC50 [1]: 98 nM

Structure (SMILES): Cn1/c(=N/NC(=O)C2CCCC2)sc2cc(OC(F)(F)F)ccc21
- Activity (Mus musculus [9]): inactive
- EC50 [1]: 62 nM

Structure (SMILES): Cn1/c(=N/NC(=O)C23CC4CC(CC(C4)C2)C3)sc2cc(OC(F)(F)F)ccc21
- EC50 [1]: 25 nM
- Activity (Mus musculus [10]): Active

Structure (SMILES): Cn1/c(=N/NC(=O)C23CC4CC(CC(C4)C2)C3)sc2cc(F)c(F)cc21
- EC50 [1]: 21 nM

Structure (SMILES): Cn1/c(=N/NC(=O)C23CC4CC(CC(C4)C2)C3)sc2cc(F)cc(F)c21
- EC50 [1]: 160 nM

Structure (SMILES): Cn1/c(=N/NC(=O)C23CC4CC(CC(C4)C2)C3)sc2ccc(C(F)(F)F)cc21
- EC50 [1]: 53 nM
- Activity (Mus musculus [7]): inactive
